In publication PMC7323586 (Journal of molecular biology, 2020):

Legend:
B. subtilis XPRT [1] = target: T1, B. subtilis XPRT (Bacillus subtilis, UniProt P42085); experiment: DRaCALA binding of 32P-labeled alarmones to XPRT; settings: for nH (Hill coefficient from binding curve): DRaCALA binding curve, ± standard error
Summary of the method: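 Purified hexahistidine-tagged B. subtilis XPRT at varied concentrations was mixed with 32P-labelled alarmone in 20 mM HEPES pH 8, 100 mM NaCl, 10 mM MgCl2. The label was added at 1:50–1:100 of the first synthesis elution fraction. After 10 min at room temperature, aliquots were spotted on nitrocellulose, dried ≥20 min and phosphorimaged. Fraction bound was edge-corrected and fitted to Y = (Bmax × X^h)/(Kd^h + X^h).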

B. subtilis XPRT [2] = target: T1, B. subtilis XPRT; experiment: XPRT activity assay; type: biochemical; settings: 1 mM PRPP, 50 μM xanthine; ± standard error
Summary of the method: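 Xanthine started the reaction, and XMP was followed at A252 for 10 min (Δε 5350 M−1cm−1). Initial-velocity slopes were normalized to uninhibited controls and fitted to Y = 1/(1 + (X/IC50)^n), with n reported as napp.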

B. subtilis XPRT [3] = target: T1, B. subtilis XPRT; experiment: Size exclusion chromatography of XPRT with ppGpp in the mobile phase; settings: 35 μM ppGpp in the mobile phase, XPRT at 10 or 20 μM
Summary of the method: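 Untagged (TEV-cleaved) XPRT at 10 or 20 μM was run on a Superose 12 column at 0.25 mL/min. The mobile phase was 20 mM HEPES pH 8, 300 mM NaCl, 10 mM MgCl2, with ppGpp at 35 μM final, after equilibration with ≥1 column volume. A280 traces were baseline-normalized. Predicted retention volumes (monomer 13.58, dimer 12.41) came from the 21038 Da molecular weight and a column standard curve.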

XPRT = XPRT (Bacillus subtilis, UniProt P42085); experiment: XPRT interaction with ppApp; type: binding; settings: data not shown
XPRT, sequence (P42085 whole entry): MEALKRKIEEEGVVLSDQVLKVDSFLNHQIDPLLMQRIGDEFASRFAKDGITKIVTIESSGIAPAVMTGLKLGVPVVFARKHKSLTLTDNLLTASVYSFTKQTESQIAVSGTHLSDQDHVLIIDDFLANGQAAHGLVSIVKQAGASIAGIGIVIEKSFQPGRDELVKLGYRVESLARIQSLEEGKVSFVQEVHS

B. subtilis XPRT [4] = target: T1, B. subtilis XPRT; experiment: biochemical
B. subtilis = B. subtilis viability assay; type: cell-based, Bacillus subtilis; settings: (p)ppGpp^0 xpt mutant B. subtilis, 1 mM xanthine
Summary of the method: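 Strains were taken from single colonies, resuspended in S7 plus VILMTH amino acids, and spread on Spizizen casamino-acid agar for about 16 h at 30 °C. Cells were collected, diluted to OD600 0.01 in S7+VILMTH and grown to OD600 ≈ 0.2. After a t=0 sample, cultures were split and given 1 mM xanthine or water. Sampling was at 30, 60 and 120 min. Ten-fold dilutions were plated on LB for CFU/mL, in triplicate.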

(p)ppGpp^0 B. subtilis = experiment: GTP levels by thin layer chromatography of 32P-orthophosphate-labeled cells; type: cell-based, Bacillus subtilis

T1 sequence (P42085 whole entry): as above

SMILES | Kd (B. subtilis XPRT [1]) [nM] | nH (Hill coefficient from binding curve) (B. subtilis XPRT [1]) | napp (apparent Hill coefficient from inhibition curve) (B. subtilis XPRT [2]) | further results
Nc1nc2c(ncn2[C@@H]2O[C@H](COP(=O)(O)O)[C@@H](OP(=O)(O)OP(=O)(O)O)[C@H]2O)c(=O)[nH]1 [pGpp] | 760 ± 40 | 2.3 ± 0.2 | 1.6 ± 0.1 | 
Nc1nc2c(ncn2[C@@H]2O[C@H](COP(=O)(O)OP(=O)(O)O)[C@@H](OP(=O)(O)OP(=O)(O)O)[C@H]2O)c(=O)[nH]1 [ppGpp] | 950 ± 30 | 2.1 ± 0.1 | 1.7 ± 0.1 | effect on XPRT oligomeric state (B. subtilis XPRT [3]): stabilized the dimeric XPRT population
Nc1ncnc2c1ncn2[C@@H]1O[C@H](COP(=O)(O)OP(=O)(O)O)[C@@H](OP(=O)(O)OP(=O)(O)O)[C@H]1O [ppApp] |  |  |  | interaction with XPRT (XPRT): does not interact
Nc1nc2c(ncn2[C@@H]2O[C@H](COP(=O)(O)OP(=O)(O)OP(=O)(O)O)[C@@H](OP(=O)(O)OP(=O)(O)O)[C@H]2O)c(=O)[nH]1 [pppGpp] | 9600 ± 2200 | 1.3 ± 0.2 | 1.5 ± 0.1 | Ki (B. subtilis XPRT [4]): 2500 nM
O=c1[nH]c(=O)c2nc[nH]c2[nH]1 [xanthine] |  |  |  | viability (colony forming units) (B. subtilis): unaffected; increase in (p)ppGpp^0 GTP levels ((p)ppGpp^0 B. subtilis; (p)ppGpp^0 B. subtilis during growth with xanthine): ~ 6 fold; GTP levels ((p)ppGpp^0 B. subtilis; (p)ppGpp^0 vs wild type B. subtilis, 1 mM xanthine, 30 min): elevated relative to wild type
